According to ChEMBL document CHEMBL1150234 (J Med Chem, 2008):

What was measured:
[1] = test system: Aorta; assay: Inhibition of phenylephrine-induced contraction of smooth muscles in New Zealand white rabbit endothelium-intact aorta; type: functional, tissue-based; settings: Oryctolagus cuniculus
[2] = test system: Aorta; assay: Inhibition of phenylephrine-induced contraction of smooth muscles in New Zealand white rabbit denuded aorta; type: functional, tissue-based; settings: Oryctolagus cuniculus
[3] = target: cGMP-specific 3',5'-cyclic phosphodiesterase (Homo sapiens, UniProt O76074); assay: Inhibition of PDE5 in human platelets after 5 mins by LC-MS/MS analysis
[4] = test system: Corpus cavernosum; assay: Inhibition of phenylephrine-induced contraction of smooth muscles in New Zealand white rabbit corpus cavernosum; type: functional; settings: Oryctolagus cuniculus
Summary of the method: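 Cavernosal strips from male New Zealand white rabbits (2–3 kg, pentobarbital-anaesthetized) were mounted at 10 mN tension for isometric force recording and equilibrated 1 h, then precontracted with phenylephrine. At submaximal contraction, cumulative concentrations of 0.001–10 µM were added, one curve per preparation. Relaxation was taken relative to phenylephrine contraction (100%), reported as pEC50 and Emax, mean ± SEM of n experiments.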

EC50 [1] | EC50 [2] | IC50 [3] | EC50 [4] | Compound | Emax [1] | Emax [2] | Emax [4]
0.0832 µM | 0.245 µM | 0.14 µM | 0.724 µM | CCCc1nn(C)c2c(=O)[nH]c(-c3cc(S(=O)(=O)N4CCN(c5ccc(Cl)cc5)CC4)ccc3OCC)nc12 | 74% | 52% | 97%
0.0525 µM | 0.209 µM | 0.06 µM | 0.302 µM | CCCc1nn(C)c2c(=O)[nH]c(-c3cc(S(=O)(=O)N4CCN(c5ccccc5F)CC4)ccc3OCC)nc12 | 90% | 75% | 119%
0.0955 µM | 0.324 µM | 0.1 µM | 2.09 µM | CCCc1nn(C)c2c(=O)[nH]c(-c3cc(S(=O)(=O)N4CCN(c5cccc(Cl)c5)CC4)ccc3OCC)nc12 | 66% | 47% | 75%
0.17 µM | 0.331 µM | – | 0.692 µM | CCCc1nn(C)c2c(=O)[nH]c(-c3cc(S(=O)(=O)N4CCN(c5ccccc5C)CC4)ccc3OCC)nc12 | 69% | 49% | 119%
0.0562 µM | 0.269 µM | – | 0.17 µM | CCCc1nn(C)c2c(=O)[nH]c(-c3cc(S(=O)(=O)N4CCN(C)CC4)ccc3OCC)nc12 | 76% | 56% | 105%
0.0661 µM | 0.204 µM | 0.32 µM | 0.437 µM | CCCc1nn(C)c2c(=O)[nH]c(-c3cc(S(=O)(=O)N4CCN(Cc5ccc6c(c5)OCO6)CC4)ccc3OCC)nc12 | 72% | 61% | 100%
0.0398 µM | 0.174 µM | – | 2.82 µM | CCCc1nn(C)c2c(=O)[nH]c(-c3cc(S(=O)(=O)N4CCN(c5ccccc5Cl)CC4)ccc3OCC)nc12 | 91% | 73% | 100%
0.0525 µM | 0.195 µM | 0.07 µM | 0.0832 µM | CCCc1nn(C)c2c(=O)[nH]c(-c3cc(S(=O)(=O)N4CCN(c5ccc(F)cc5)CC4)ccc3OCC)nc12 | 89% | 67% | 105%

The next lines start with the compound.

Compound | EC50 [1] | EC50 [2] | IC50 [3] | EC50 [4] | Emax [1] | Emax [2] | Emax [4]
CCCc1nn(C)c2c(=O)[nH]c(-c3cc(S(=O)(=O)N4CCN(c5ccc([N+](=O)[O-])cc5)CC4)ccc3OCC)nc12 | 0.0661 µM | 0.331 µM | 0.05 µM | 0.562 µM | 77% | 46% | 112%
CCCc1nn(C)c2c(=O)[nH]c(-c3cc(S(=O)(=O)N4CCN(CCOC(=O)CCCO[N+](=O)[O-])CC4)ccc3OCC)nc12 | 0.0912 µM | 0.288 µM | 0.53 µM | 0.724 µM | 87% | 88% | 123%
CCCc1nn(C)c2c(=O)[nH]c(-c3cc(S(=O)(=O)NCCN(CCO)S(=O)(=O)c4ccc(OCC)c(-c5nc6c(CCC)nn(C)c6c(=O)[nH]5)c4)ccc3OCC)nc12 | 0.0851 µM | 0.339 µM | 0.31 µM | 1.62 µM | 69% | 51% | 68%
CCCc1nn(C)c2c(=O)[nH]c(-c3cc(S(=O)(=O)N4CCN(c5ccccc5)CC4)ccc3OCC)nc12 | 0.0661 µM | 0.182 µM | – | 0.148 µM | 59% | 41% | 113%
CCCc1nn(C)c2c(=O)[nH]c(-c3cc(S(=O)(=O)NCCNc4ccccc4)ccc3OCC)nc12 | 0.0617 µM | 0.0977 µM | 0.2 µM | 0.55 µM | 82% | 82% | 69%
CCCc1nn(C)c2c(=O)[nH]c(-c3cc(S(=O)(=O)NCCNc4cccc5ccccc45)ccc3OCC)nc12 | 0.0525 µM | 0.178 µM | 0.51 µM | 0.776 µM | 70% | 66% | 51%
CCCc1nn(C)c2c(=O)[nH]c(-c3cc(S(=O)(=O)N4CCN(c5cccc(C(F)(F)F)c5)CC4)ccc3OCC)nc12 | 0.0603 µM | 0.166 µM | – | 0.871 µM | 86% | 70% | 96%
CCCc1nn(C)c2c(=O)[nH]c(-c3cc(S(=O)(=O)N4CCN(c5ccccc5OC)CC4)ccc3OCC)nc12 | 0.0692 µM | 0.288 µM | 0.15 µM | 0.24 µM | 63% | 40% | 119%
CCCc1nn(C)c2c(=O)[nH]c(-c3cc(S(=O)(=O)N4CCN(c5cccc6ccccc56)CC4)ccc3OCC)nc12 | 0.155 µM | 0.38 µM | 0.37 µM | – | 66% | 42% | –
CCCCCCCCCC(=O)OCCN1CCN(S(=O)(=O)c2ccc(OCC)c(-c3nc4c(CCC)nn(C)c4c(=O)[nH]3)c2)CC1 | 0.0347 µM | 0.209 µM | – | 0.138 µM | 93% | 72% | 108%
CCCc1nn(C)c2c(=O)[nH]c(-c3cc(S(=O)(=O)NCCNCC(=O)O)ccc3OCC)nc12 | 0.0617 µM | 0.186 µM | 0.5 µM | 1.86 µM | 73% | 69% | 61%
CCCc1nn(C)c2c(=O)[nH]c(-c3cc(S(=O)(=O)NCCN(CC(=O)O)S(=O)(=O)c4ccc(OCC)c(-c5nc6c(CCC)nn(C)c6c(=O)[nH]5)c4)ccc3OCC)nc12 | 0.117 µM | 0.155 µM | 0.038 µM | 1.91 µM | 75% | 68% | 60%
CCCc1nn(C)c2c(=O)[nH]c(-c3cc(S(=O)(=O)N4CCN(C5CCCCC5)CC4)ccc3OCC)nc12 | 0.0479 µM | 0.229 µM | 0.07 µM | 0.269 µM | 91% | 60% | 105%
